This note sets out measurements from ChEMBL document CHEMBL1128365, “S-(5'-deoxy-5'-adenosyl)-1-aminoxy-4-(methylsulfonio)-2-cyclopentene (AdoMao): an irreversible inhibitor of S-adenosylmethionine decarboxylase with potent in vitro antitrypanosomal activity” (J Med Chem, 1995).

For test [1], the system named is HL-60. As to the kind of experiment: Polyamine levels in cultured HL60 cells on putrescine at the concentration of 0.1 uM. It is filed as functional, Homo sapiens. Put shortly:
(§1)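 HL60 human promyelocytic leukemia cells exposed to inhibitor for 96 h, then sonicated. AdoMet-DC activity measured by the Anton and Kutny method. Intracellular putrescine, spermidine and spermine quantified by HPLC (Danzin method). Each value is the mean of two determinations.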

In test [2] the test system is HL-60. The test can be described thus: Polyamine levels in cultured HL60 cells on putrescine at the concentration of 1.0 uM. Type of test: functional, Homo sapiens. In a few lines:
as §1

For test [3], the system named is HL-60. As to the kind of experiment: Polyamine levels in cultured HL60 cells on putrescine at the concentration of 50.0 uM. Type of test: functional, Homo sapiens. Put shortly: as §1
Test [4] has as its system Trypanosoma brucei rhodesiense. The test can be described thus: Compound was evaluated for the percentage inhibition of growth of uM. Type of test: functional.
Test [5] relates to HL-60. As to the kind of experiment: Polyamine levels in cultured HL60 cells on spermidine at the concentration of 10.0 uM. Type of test: functional, Homo sapiens. In a few lines: as §1
Test [6] concerns the target S-adenosylmethionine decarboxylase (Escherichia coli) (UniProt P0A7F6). As to the kind of experiment: Compound was evaluated for the inhibitor against Escherichia coli S-adenosyl-L-methionine decarboxylase.
For test [7], the target named is T1, S-adenosylmethionine decarboxylase proenzyme (Homo sapiens, UniProt P17707).
T1 sequence (P17707 whole entry): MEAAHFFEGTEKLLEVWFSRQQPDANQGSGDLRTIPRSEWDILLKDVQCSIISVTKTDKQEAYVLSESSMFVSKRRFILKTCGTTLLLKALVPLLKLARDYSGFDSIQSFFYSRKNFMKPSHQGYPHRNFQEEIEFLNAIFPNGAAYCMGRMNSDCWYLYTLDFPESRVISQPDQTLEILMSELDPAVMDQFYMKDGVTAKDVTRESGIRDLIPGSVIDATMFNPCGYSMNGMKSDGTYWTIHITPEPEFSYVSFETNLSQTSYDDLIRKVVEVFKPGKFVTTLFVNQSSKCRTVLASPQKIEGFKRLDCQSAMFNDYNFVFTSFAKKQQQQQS
As to the kind of experiment: (§2) Compound was evaluated for the inhibitor constant against human S-adenosyl-L-methionine decarboxylase.

Test [8] has as its system HL-60. The test can be described thus: Polyamine levels in cultured HL60 cells on spermidine at the concentration of 0.1 uM. Type of test: functional, Homo sapiens. In a few lines: as §1
Test [9] concerns HL-60. As to the kind of experiment: Polyamine levels in cultured HL60 cells on S-Adenosyl-methionine decarboxylase at the concentration of 100.0 uM. Type of test: functional, Homo sapiens. Put shortly:
as §1

Test [10] relates to HL-60. As to the kind of experiment: Polyamine levels in cultured HL60 cells on S-Adenosyl-methionine decarboxylase at the concentration of 50.0 uM. Type of test: functional, Homo sapiens. Put shortly:
as §1

In test [11] the test system is HL-60. As to the kind of experiment: Polyamine levels in cultured HL60 cells on spermine at the concentration of 50.0 uM. It is filed as functional, Homo sapiens. Put shortly:
as §1

Test [12] relates to HL-60. The test can be described thus: Polyamine levels in cultured HL60 cells on putrescine at the concentration of 100.0 uM. Type of test: functional, Homo sapiens. In a few lines: as §1
For test [13], the system named is HL-60. The test can be described thus: Polyamine levels in cultured HL60 cells on spermidine at the concentration of 50.0 uM. It is filed as functional, Homo sapiens. In a few lines:
as §1

The test system of test [14] is HL-60. As to the kind of experiment: Polyamine levels in cultured HL60 cells on S-Adenosyl-methionine decarboxylase at the concentration of 1.0 uM. Type of test: functional, Homo sapiens. In a few lines:
as §1

In test [15] the test system is HL-60. As to the kind of experiment: Polyamine levels in cultured HL60 cells on spermine at the concentration of 10.0 uM. It is filed as functional, Homo sapiens. Put shortly: as §1
Test [16] deals with Trypanosoma brucei brucei. As to the kind of experiment: Compound was evaluated for the inhibition of growth of Trypanosoma brucei. Type of test: functional, organism-based. Put shortly:
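T. brucei brucei bloodforms cultured in modified Iscove's medium, 3% CO2 in air, 37 °C, feeder layer-free. Inhibitor dissolved in medium; half the volume replaced daily with double-strength inhibitor. Growth read by daily cell counts, IC50 after 48 h. Alternatively: 24 h with inhibitor, wash, 24 h with 1.0 μCi [3H]hypoxanthine, filtration and scintillation counting. Mean of two determinations.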

Test [17] has as its system HL-60. The test can be described thus: Polyamine levels in cultured HL60 cells on putrescine at the concentration of 10.0 uM. It is filed as functional, Homo sapiens. In a few lines: as §1
For test [18], the system named is HL-60. The test can be described thus: Polyamine levels in cultured HL60 cells on spermine at the concentration of 1.0 uM. Type of test: functional, Homo sapiens. Put shortly:
as §1

Test [19] has as its system HL-60. The test can be described thus: Polyamine levels in cultured HL60 cells on spermine at the concentration of 0.1 uM. Type of test: functional, Homo sapiens. In a few lines: as §1
Test [20] deals with HL-60. The test can be described thus: Polyamine levels in cultured HL60 cells on spermidine at the concentration of 1.0 uM. Type of test: functional, Homo sapiens. Put shortly: as §1
Test [21] has as its system HL-60. As to the kind of experiment: Polyamine levels in cultured HL60 cells on spermidine at the concentration of 100.0 uM. Type of test: functional, Homo sapiens. In a few lines: as §1
Test [22] deals with HL-60. The test can be described thus: Polyamine levels in cultured HL60 cells on S-Adenosyl-methionine decarboxylase at the concentration of 10.0 uM. Type of test: functional, Homo sapiens. In a few lines: as §1
The subject of test [23] is HL-60. The test can be described thus: Polyamine levels in cultured HL60 cells on spermine at the concentration of 100.0 uM. It is filed as functional, Homo sapiens. Put shortly:
as §1

For test [24], the system named is Trypanosoma brucei rhodesiense. As to the kind of experiment: Compound was evaluated for the inhibition of growth of brucei rhodesiense (KETRI 243). It is filed as functional, organism-based.
Test [25] relates to HL-60. The test can be described thus: Polyamine levels in cultured HL60 cells on S-Adenosyl-methionine decarboxylase at the concentration of 0.1 uM. It is filed as functional, Homo sapiens. In a few lines: as §1
For test [26], the target named is T2, S-adenosylmethionine decarboxylase proenzyme (Homo sapiens) (UniProt P17707).
T2 sequence (whole entry): T1 sequence (P17707 whole entry)
The description is as §2.

For test [27], the target named is T1, S-adenosylmethionine decarboxylase proenzyme. The test can be described thus: (§3) compound was evaluated for the inhibitor constant against human S-adenosyl-L-methionine decarboxylase.
Test [28] concerns the target S-adenosylmethionine decarboxylase (Escherichia coli) (UniProt P0A7F6). As to the kind of experiment: compound was evaluated for the inhibitor against Escherichia coli S-adenosyl-L-methionine decarboxylase.
For test [29], the target named is T2, S-adenosylmethionine decarboxylase proenzyme (Homo sapiens). The description is as §3.

Sequence of S-adenosylmethionine decarboxylase (Escherichia coli) (P0A7F6 whole entry, looked up): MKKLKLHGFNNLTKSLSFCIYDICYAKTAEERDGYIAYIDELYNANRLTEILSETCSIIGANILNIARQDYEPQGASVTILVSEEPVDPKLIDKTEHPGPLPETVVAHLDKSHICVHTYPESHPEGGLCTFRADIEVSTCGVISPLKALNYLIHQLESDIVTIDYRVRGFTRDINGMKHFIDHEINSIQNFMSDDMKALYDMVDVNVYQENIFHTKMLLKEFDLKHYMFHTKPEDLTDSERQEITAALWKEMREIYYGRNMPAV

As to `C[S+](C[C@H]1O[C@@H](n2cnc3c(N)ncnc32)[C@H](O)[C@@H]1O)C1C=CC(ON)C1.O=S(=O)(O)O.O=S(=O)([O-])O` (stereo not given in full), the Activity in [1] came out at 0.71 nM/mg; in [2] it was 0.94 nM/mg; in [3], 0.79 nM/mg; in test [5] it was 8.4 nM/mg; in [8] it was 7.9 nM/mg; in [9] it was 489 pmol/h/mg. In addition, the Activity in [10] amounted to 449 pmol/h/mg; in [11] it was 28 nM/mg; in test [12], 0.94 nM/mg; in test [13], 11.2 nM/mg; in test [14] it was 347 pmol/h/mg; in test [15], 31.6 nM/mg. For the same compound, the Activity in test [17] came to 0.71 nM/mg; in test [18] it was 38.1 nM/mg; in test [19], 30.4 nM/mg; in test [20] it was 10.1 nM/mg; in [21], 16.1 nM/mg; in test [22] it was 293 pmol/h/mg. Moreover, the Activity in test [23] came out at 27 nM/mg; in test [25], 355 pmol/h/mg. The Inhibition (as a rule, the change of the read-out against control, counted positive when it falls) in test [4] is given as 49%. The kinact (usually the rate constant of inactivation at saturating inhibitor) was found to be 0.015 min⁻¹ in test [6] and 0.115 min⁻¹ in test [26]. In addition, in test [7], the Ki (commonly a dissociation constant, usually derived from enzyme kinetics or from competition with a known ligand) was determined as 19.6 µM. Further, the IC50 (usually the concentration at which inhibition is half-maximal) amounted to 0.9 µM in test [16] and 10 µM in test [24].

In [27], `C[S+](C[C@H]1O[C@@H](n2cnc3c(N)ncnc32)[C@H](O)[C@@H]1O)[C@H]1C=C[C@H](ON)C1` (stereo not given in full) had a Ki of 21.2 µM. Further, the kinact in [28] is 0.025 min⁻¹; in test [29], 0.079 min⁻¹. Also, the IC50 in test [16] was found to be 10 µM.
